Entries after “also recorded” stand apart in the source; their conditions may differ. Where a SMILES comes first, the peptide text is derived from it.
Assays:
[1] = target: T1, cdk2/cyclin E complex (Homo sapiens, UniProt P24941); assay: Phosphorylation of RNAPII CTD; assay type: biochemical
Summary of the method: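 C81 cell lysate was fractionated on Superose 6 size exclusion, and cdk2 fractions 28–32 were pooled with test peptide (0.01, 0.1, 1, 10 μM). Cyclin E was immunoprecipitated overnight at 4°C (1 μg antibody, ~100 ng active cdk2/cyclin E), captured on protein A/G beads and washed. Kinase reaction: 20 μl, 1 hr, 37°C, GST-CTD substrate, (γ-32P) ATP. Products run on 4–20% Tris-glycine gel, dried, 32P bands counted by phosphorimager.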

[2] = system: cdk2; settings: cited from earlier work
[3] = system: RNA polymerase II (RNAPII) serine 5; settings: by disrupting cdk2/cyclin E complex formation; cited from earlier work
[4] = system: cdk2 K178A; settings: cited from earlier work
[5] = target: T1, cdk2/cyclin E complex; settings: cited from earlier work
[6] = system: cdk2 Y180A; settings: cited from earlier work
[7] = system: cdk2 R126A; settings: alanine mutation experiment; cited from earlier work

## CC(C)C[C@H](NC(=O)[C@H](C)NC(=O)[C@H](C)NC(=O)[C@@H](N)CC(C)C)C(=O)N[C@@H](CO)C(=O)O [LAALS] (H-LAALS-OH)
[1]
  IC50: 4.26 µM

## TAALS
[2]
  Interaction with cdk2: interacts directly with cdk2
[3]
  Inhibition of phosphorylation of serine 5 of RNAPII: inhibits the phosphorylation of serine 5 of RNA polymerase II (RNAPII)
[4]
  Binding affinity to mutant: dramatic reduction in their binding affinity
[5]
  Disruption of cdk2/cyclin E complex: disrupts the cdk2/cyclin E complex; also recorded: succeeded in partially breaking the cdk2/cyclin E complex
[6]
  Binding affinity to mutant: dramatic reduction in their binding affinity
[7]
  Effect of R126A mutation on peptide binding: does not participate significantly in the peptide binding; also recorded: does not affect the binding of peptide TAALS
